From ChEMBL document CHEMBL1154414, “In vitro and in vivo activities of T-705 against arenavirus and bunyavirus infections” (Antimicrob Agents Chemother, 2007) come the findings set out here.

Assay [1] concerns Punta Toro virus. In words: Antiviral activity against Punta Toro virus Adames infected Syrian golden hamster assessed as animals with detectable virus level in liver at 30 mg/kg, […] measured on day 4 of viral infection. The format is functional. The note with it: route oral.
In assay [2] the test system is Punta Toro virus. In words: Antiviral activity against 5000 PFU Punta Toro virus Adames infected C57BL/6 mouse assessed as mean viral titer per 0.1 g of liver at 30 mg/kg, po twice daily administered 24 hrs post viral challenge measured on day 3 of viral infection. The format is functional. The method in brief: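 Mice were infected subcutaneously with PTV and dosed by oral gavage twice daily; 5 per group (10 placebo) were killed on day 3 or 4. Liver homogenate or serum was serially diluted onto triplicate LLC-MK2 monolayers, and CPE was read 6–8 days later. 50% endpoints gave log10 CCID50 per 0.1 g liver or 0.1 ml serum. Detection range was 2.8–9.5; undetectable samples were assigned <2.8.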

The test system of assay [3] is Punta Toro virus. Description: Antiviral activity against 5000 PFU Punta Toro virus Adames infected C57BL/6 mouse assessed as mean serum ALT levels at 10 mg/kg, po twice daily administered 24 hrs post viral challenge measured on day 3 of viral infection. The format is functional. The method in brief: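 C57BL/6 mice received subcutaneous PTV, then oral gavage twice daily for 5–7 days. T-705 was given in 0.4% CMC and ribavirin in saline. Five mice per group (10 placebo) were killed on day 3 or 4, and serum was collected. ALT activity was measured by kinetic assay. Three sham-infected mice set baselines.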

In assay [4] the test system is Punta Toro virus. In words: Antiviral activity against 50 PFU Punta Toro virus Adames infected C57BL/6 mouse assessed as animals with detectable virus level in serum at 10 mg/kg, po twice daily administered 24 hrs post viral challenge measured on day 3 of viral infection. The format is functional. The method in brief:
(§1)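 T-705 was suspended in 0.4% carboxymethylcellulose and given by oral gavage twice daily. Mice were infected subcutaneously with PTV. Five mice per group (10 placebo) were sacrificed on day 3 or 4. Liver homogenate or serum was serially diluted onto triplicate LLC-MK2 monolayers, and CPE was read at 6–8 days. The detection limit was 2.8 log10 CCID50 per 0.1 g liver or 0.1 ml serum.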

The test system of assay [5] is Punta Toro virus. In words: Antiviral activity against Punta Toro virus Adames infected Syrian golden hamster assessed as survival at 30 mg/kg, po twice daily for 6 days administered 4 hrs before viral challenge. The format is functional. The method in brief: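 Hamsters (groups of 15, placebo 25-30) were challenged subcutaneously with 50 PFU and dosed twice daily by oral gavage in 0.4% CMC vehicle.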

Assay [6] relates to Pichinde virus. In words: Antiviral activity against Pichinde virus An 4763 infected Syrian golden hamster assessed as mean serum ALT levels at 50 mg/kg, po twice daily for 7 days administered 24 hrs post viral-challenge measured on day 7 of viral infection. The format is functional. The method in brief: (§2)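 Hamsters were challenged intraperitoneally (bilateral, 65 PFU) and given twice-daily oral gavage doses (0.4% CMC vehicle). Five per group were sacrificed on day 7 and serum was collected. Serum ALT activity was measured by kinetic assay. Three sham-infected animals set the baselines.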

The test system of assay [7] is Pichinde virus. In words: Antiviral activity against Pichinde virus An 4763 infected Syrian golden hamster assessed as mean serum ALT levels at 20 mg/kg, po twice daily for 7 days administered 24 hrs post viral-challenge measured on day 7 of viral infection. The format is functional. The method in brief:
as §2

For assay [8], the system named is Pichinde virus. Description: Antiviral activity against Pichinde virus An 4763 infected Syrian golden hamster assessed as survival at 50 mg/kg, po twice daily for 7 days administered 72 hrs post viral-challenge. The format is functional. The method in brief:
(§3)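 Groups of 15 hamsters (placebo 25-30) were challenged intraperitoneally (bilateral, 65 PFU) and dosed twice daily by oral gavage in 0.4% CMC for 5 to 7 days.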

The subject of assay [9] is Pichinde virus. Description: Antiviral activity against Pichinde virus An 4763 infected Syrian golden hamster assessed as mean day of death at 50 mg/kg, po twice daily for 7 days administered 72 hrs post viral-challenge measured on day 7 of viral infection. The format is functional. The method in brief:
as §3

Assay [10] relates to Pichinde virus. In words: Antiviral activity against Pichinde virus An 4763 infected Syrian golden hamster assessed as mean day of death at 20 mg/kg, po twice daily for 7 days administered 72 hrs post viral-challenge measured on day 7 of viral infection. The format is functional. The method in brief:
as §3

Assay [11] concerns Pichinde virus. Description: Antiviral activity against Pichinde virus An 4763 infected Syrian golden hamster assessed as mean viral titer per 0.1 g of liver at 50 mg/kg, po twice daily for 7 days administered 72 hrs post viral-challenge measured on day 7 of viral infection. The format is functional. The method in brief:
(§4)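 Hamsters (groups of 15, placebo 25-30) were dosed orally by gavage twice daily (drug suspended in 0.4% CMC) after bilateral intraperitoneal challenge with 65 PFU. Five per group were killed on day 7. Liver homogenate or serum was serially diluted onto triplicate B-SC-1 wells, CPE was read at 6-8 days, and the 50% endpoint was taken. Range was 2.8-9.5 log10 CCID50/0.1 g or 0.1 ml, with undetectable assigned <2.8.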

In assay [12] the test system is Pichinde virus. Description: Antiviral activity against Pichinde virus An 4763 infected Syrian golden hamster assessed as animals with detectable virus level in serum at 20 mg/kg, po twice daily for 7 days administered 72 hrs post viral-challenge measured on day 7 of viral infection. The format is functional. The method in brief: as §4
Assay [13] concerns Pichinde virus. In words: Antiviral activity against Pichinde virus An 4763 infected Syrian golden hamster assessed as mean serum ALT levels at 20 mg/kg, po twice daily for 7 days administered 72 hrs post viral-challenge measured on day 7 of viral infection. The format is functional. The method in brief:
as §2

Assay [14] concerns Punta Toro virus. Description: Antiviral activity against 500 PFU Punta Toro virus Adames infected C57BL/6 mouse assessed as animals with detectable virus level in liver at 30 mg/kg, po twice daily administered 24 hrs post viral challenge measured on day 3 of viral infection. The format is functional. The method in brief:
as §1

Assay [15] deals with Punta Toro virus. Description: Antiviral activity against Punta Toro virus Adames infected Syrian golden hamster assessed as mean viral titer per 0.1 mL of serum at 30 mg/kg, po twice daily administered 4 hrs before viral challenge measured on day 4 of viral infection. The format is functional. The method in brief:
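Hamsters received twice-daily oral gavage doses (0.4% CMC) after subcutaneous challenge with 50 PFU. Five per group were killed on day 3 or 4. Liver homogenate or serum was serially diluted onto triplicate LLC-MK2 wells, CPE was read at 6-8 days, and the 50% endpoint was taken. Range was 2.8-9.5 log10 CCID50/0.1 g or 0.1 ml, with undetectable assigned <2.8.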

In assay [16] the test system is Punta Toro virus. In words: Antiviral activity against Punta Toro virus Adames infected Syrian golden hamster assessed as mean serum ALT levels at 30 mg/kg, po twice daily administered 4 hrs before viral challenge measured on day 4 of viral infection. The format is functional. The method in brief: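 Hamsters were challenged subcutaneously with 50 PFU and dosed twice daily by oral gavage in 0.4% CMC. Five per group were sacrificed on day 3 or 4. Livers were scored 0-4 for icterus, and serum ALT was measured by kinetic assay against three sham-infected baseline animals.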

Assay [17] concerns Pichinde virus. In words: Antiviral activity against Pichinde virus An 4763 in Vero cells assessed as inhibition of virus-induced visual cytopathic effect after 7 to 8 days. The format is functional, organism-based. The method in brief:
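Subconfluent (50-70%) Vero cells were infected with virus in 2% FBS medium at the CCID50 giving maximal CPE. Half-log drug dilutions were added at infection. EC50 was obtained by regression analysis.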
(Cytopathic effects are the visible damage that an infection or toxin causes in cultured cells.)

The test system of assay [18] is Pichinde virus. In words: Antiviral activity against Pichinde virus An 4763 infected Syrian golden hamster assessed as mean viral titer per 0.1 g of liver at 50 mg/kg, po twice daily for 7 days administered 24 hrs post viral-challenge measured on day 7 of viral infection. The format is functional. The method in brief:
as §4

The subject of assay [19] is Pichinde virus. Description: Antiviral activity against Pichinde virus An 4763 infected Syrian golden hamster assessed as animals with detectable virus level in liver at 50 mg/kg, po twice daily for 7 days administered 24 hrs post viral-challenge measured on day 7 of viral infection. The format is functional. The method in brief: as §4

Usually EC50 stands for the concentration that produces a half-maximal response. As for `NC(=O)c1nc(F)cnc1O` [FAVIPIRAVIR], the Activity in the assay on Punta Toro virus [1] came out at 40%; in the assay with Punta Toro virus [3], 2274 IU/L; in the assay with Punta Toro virus [4], 100%; with Pichinde virus [6] it was 61 IU/L; with Pichinde virus [7], 1583 IU/L; in the assay on Pichinde virus [9], 14.8 days. Moreover, the Activity with Pichinde virus [10] turned out to be 8.1 days; in the assay on Pichinde virus [12] it was 100%; in the assay with Pichinde virus [13], 1890 IU/L; with Punta Toro virus [14] it was 60%; in the assay with Punta Toro virus [16] it was 25 IU/L; in the assay with Pichinde virus [19], 100%. In addition, the log10CCID50 was less than 2.9 with Punta Toro virus [2], 6.8 with Pichinde virus [11], less than 4.5 with Punta Toro virus [15] and 5.7 in the assay on Pichinde virus [18]. Besides, the survival at 30 mg/kg in the assay on Punta Toro virus [5] (Punta Toro virus, Adames) amounted to 90%. Further, the Efficacy in the assay with Pichinde virus [8] is 60%. The EC50 in the assay on Pichinde virus [17] is 6 µM.

As to `NC(=O)c1ncn([C@@H]2O[C@H](CO)[C@@H](O)[C@H]2O)n1` [RIBAVIRIN], the Activity with Punta Toro virus [1] amounted to 0%; in the assay on Punta Toro virus [3], 1515 IU/L; in the assay on Punta Toro virus [4], 60%; in the assay with Punta Toro virus [5] it was 70%; with Pichinde virus [6], 26 IU/L; in the assay on Pichinde virus [7], 24 IU/L. Also, the Activity is 18.5 days with Pichinde virus [9]; 18.3 days in the assay with Pichinde virus [10]; 100% in the assay with Pichinde virus [12]; 67 IU/L with Pichinde virus [13]; 60% in the assay on Punta Toro virus [14]; 13 IU/L in the assay on Punta Toro virus [16]. In addition, in the assay on Pichinde virus [19], the Activity came to 100%. Also, the log10CCID50 in the assay on Punta Toro virus [2] is listed as less than 2.9; in the assay on Pichinde virus [11] it was 6.5; with Punta Toro virus [15], less than 2.8; with Pichinde virus [18] it was 4.2. In addition, the Efficacy in the assay with Pichinde virus [8] turned out to be 60%. Further, the EC50 in the assay on Pichinde virus [17] worked out at 13 µM.
